Results on 25 compounds are retold here after ChEMBL document CHEMBL1938287, “Design and synthesis of inhaled p38 inhibitors for the treatment of chronic obstructive pulmonary disease” (J Med Chem, 2011).

≈ marks a conversion by molar mass, not a printed value.

Series [1] can be described thus: Metabolic stability in human liver microsomes. Particulars: read-out: Stability. In kind it is ADME, Microsome. For orientation: Microsomes from liver hold many membrane-bound enzymes, among them those of drug oxidation.
The nature of series [2]: Metabolic stability in human liver microsomes assessed as phase II glucuronidation in the presence of uridine diphosphate glucuronic acid and absence of NADPH. Type of series: ADME, Microsome. Conditions: read-out: Stability. The method in brief: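 Human liver microsomes incubated with the cofactor UDPGA and without NADPH, to assess phase II glucuronidation.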
The species entered for series [3] is Rattus norvegicus. The series is described as follows: Unbound clearance in rat. Type of series: ADME, organism-based. Particulars: in vivo.
The nature of series [4]: Volume of distribution at steady state in rat at 1 mg/kg, iv. Details: dose 1 mg/kg, route intravenous. Particulars: in vivo, read-out: Vdss. Type of series: ADME, organism-based.
Series [5] can be described thus: Intrinsic clearance in rat liver microsomes. In kind it is ADME, Microsome. Conditions: read-out: CLH.
The nature of series [6]: Oral bioavailability in rat at 3 mg/kg. Type of series: ADME, organism-based. Conditions: in vivo. In short, it runs like this:
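Oral pharmacokinetics in rats from a 3 mg/kg dose.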

Series [7] can be described thus: Clearance in rat at 1 mg/kg, iv. Type of series: ADME, organism-based. Details: dose 1 mg/kg, route intravenous. Conditions: in vivo. In short, it runs like this: (§1)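 Intravenous pharmacokinetics in rats from a 1 mg/kg dose; blood sampled.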
Series [8] can be described thus: Half life in rat at 1 mg/kg, iv. Type of series: ADME, organism-based. Conditions: in vivo. Set-up: dose 1 mg/kg, route intravenous. The method in brief:
as §1

Series [9] is described as follows: Solubility in simulated lung fluid. Type of series: physicochemical.
For series [10], the system named is Liver microsomes. The series is described as follows: Drug metabolism in rat liver microsomes. Type of series: ADME, Microsome.
A short description of series [11]: Half life in dog at 0.5 mg/kg, iv. Type of series: ADME, organism-based, Canis lupus familiaris. Details: dose 0.5 mg/kg, route intravenous. Particulars: in vivo. In short, it runs like this:
(§2)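 Intravenous pharmacokinetics in dogs from a 0.5 mg/kg dose; blood sampled.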

Series [12] can be described thus: Clearance in dog at 0.5 mg/kg, iv. In kind it is ADME, organism-based, Canis lupus familiaris. Details: dose 0.5 mg/kg, route intravenous. Conditions: in vivo. In short, it runs like this: as §2
For series [13], the species on record is Canis familiaris. The series is described as follows: Unbound clearance in dog. Type of series: ADME, organism-based, Canis lupus familiaris. Particulars: in vivo.
The nature of series [14]: Oral bioavailability in rat at 0.5 mg/kg. Type of series: ADME, organism-based. Conditions: in vivo. The method in brief:
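Oral pharmacokinetics in rats from a 0.5 mg/kg dose; blood sampled.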

Series [15] can be described thus: Aqueous solubility of the compound. Type of series: physicochemical.
Series [16] in a line: Lipophilicity, log D of the compound. Type of series: physicochemical. Particulars: octanol/water.
Series [17] is described as follows: Dissociation constant, pKa of the compound. Type of series: physicochemical.
For series [18], the system named is Liver microsomes. Put plainly: Drug metabolism in human liver microsomes. In kind it is ADME, Microsome.
A short description of series [19]: Volume of distribution at steady state in dog at 0.5 mg/kg, iv. Details: dose 0.5 mg/kg, route intravenous. Particulars: in vivo, read-out: Vdss. Type of series: ADME, organism-based, Canis lupus familiaris.
A short description of series [20]: Drug metabolism in dog liver microsomes. Type of series: ADME, Canis lupus familiaris, Microsome.

Consider `CC(C)c1nnc2ccc(Sc3ccccc3CNC(=O)Nc3cc(C(C)(C)C)nn3-c3ccccc3)cn12`, for which the microsomal CLint in series [1] is above 320 µL/min/mg.
Consider `CSC(C)(C)c1cc(NC(=O)NCc2ccccc2Sc2ccc3nnc(C(C)C)n3c2)n(-c2ccccc2)n1`, for which the values for the microsomal CLint in series [1] and in [2] were above 320 µL/min/mg and 1.7 µL/min/mg, respectively.
As to `CC(C)c1nnc2ccc(Sc3ccccc3CNC(=O)Nc3cc(C(C)(C)C)nn3-c3cccc(O)c3)cn12`, the microsomal CLint in series [1] stood at 385 µL/min/mg.
In the case of `CC(C)c1nnc2ccc(Sc3ccccc3CNC(=O)Nc3cc(C(C)(C)C)nn3-c3ccc(O)cc3)cn12`, in series [1], the microsomal CLint is 196 µL/min/mg.
In turn, `CSC(C)(C)c1cc(NC(=O)NCc2ccccc2Sc2ccc3nnc(C(C)C)n3c2)n(-c2cccc(O)c2)n1` gave a CL free in series [3] above 9600 mL/min/kg. In addition, the Vd in [4] amounted to 0.9 L/kg. The microsomal CLint in [5] is 200 µL/min/mg; in series [1] it was above 440 µL/min/mg; in series [2], 2 µL/min/mg. This compound also showed a bioavailability in series [6] below 5%. This compound gave a clearance in series [7] of 77 mL/min/kg. The same compound showed a half-life in series [8] of 1 h.
For the compound `CC(C)c1nnc2ccc(Sc3ccccc3CNC(=O)Nc3cc(C(C)(C)C)nn3-c3ccc(O)c(Cl)c3)cn12`, the microsomal CLint in [1] was above 287 µL/min/mg; in series [2] it was 155 µL/min/mg.
On the same counts, the results for `CC(C)c1nnc2ccc(Sc3ccccc3CNC(=O)Nc3cc(C(C)(C)C)nn3-c3ccc(Cl)c(O)c3)cn12` are 303 µL/min/mg and 66 µL/min/mg.
For the compound `Cc1ccc(-n2nc(C(C)(C)C)cc2NC(=O)NCc2ccccc2Sc2ccc3nnc(-c4ccccc4O)n3c2)cc1`, the microsomal CLint in series [1] is 279 µL/min/mg.
In the case of `Cc1cccc(-n2nc(C(C)(C)C)cc2NC(=O)NCc2ccccc2Sc2ccc3nnc(-c4cccc(Cl)c4O)n3c2)c1`, the figures for the microsomal CLint in series [1] and in series [2] were 126 µL/min/mg and 41 µL/min/mg, respectively.
On the same counts, the results for `CSCC(C)(C)c1cc(NC(=O)NCc2ccccc2Sc2ccc3nnc(-c4ccccc4O)n3c2)n(-c2ccccc2)n1` are above 440 µL/min/mg and 27 µL/min/mg.
In the case of `Cc1ccc(-n2nc(C(C)(C)C)cc2NC(=O)NCc2ccccc2Sc2ccc3nnc(-c4cc(O)ccc4Cl)n3c2)cc1`, the microsomal CLint in [1] was above 440 µL/min/mg; in series [2] it was 43 µL/min/mg.
As for `Cc1ccc(-n2nc(C(C)(C)C)cc2NC(=O)NCc2ccccc2Sc2ccc3nnc(-c4ccc(O)cc4Cl)n3c2)cc1`, the microsomal CLint in [1] was 132 µL/min/mg.
On to `CSc1ccccc1-c1nnc2ccc(Sc3ccccc3CNC(=O)Nc3cc(C(C)(C)C)nn3-c3cccc(O)c3)cn12`, for which the figures for the microsomal CLint in series [1] and in series [2] were 304 µL/min/mg and 11 µL/min/mg, respectively.
Turning to `CC(C)(C)c1cc(NC(=O)NCc2ccccc2Sc2ccc3nnc(-c4ccccc4O)n3c2)n(-c2cccc(OCCO)c2)n1`, the concentration in solution in [9] (solubility) came to 1 µg/mL (≈ 1.54 µM). The values for the microsomal CLint in series [1] and in [2] were above 287 µL/min/mg and 8 µL/min/mg, respectively.
As for `CC(C)(C)c1cc(NC(=O)NCc2ccccc2Sc2ccc3nnc(-c4ccccc4OCCO)n3c2)n(-c2cccc(O)c2)n1`, in [1], the microsomal CLint was above 320 µL/min/mg.
As to `CC(C)(C)c1cc(NC(=O)NCc2ccccc2Sc2ccc3nnc(-c4cc(O)ccc4Cl)n3c2)n(-c2cccc(OCCO)c2)n1`, the microsomal CLint is above 285 µL/min/mg in series [1] and 53 µL/min/mg in [2].
With `CSCC(C)(C)c1cc(NC(=O)NCc2ccccc2Sc2ccc3nnc(-c4cc(O)ccc4Cl)n3c2)n(-c2cccc(OCCO)c2)n1`, the results for the microsomal CLint in [1] and in series [2] were above 216 µL/min/mg and 47 µL/min/mg, respectively.
Regarding `CC(C)(C)c1cc(NC(=O)NCc2ccccc2Sc2ccc3nnc(-c4ccccc4OCCO)n3c2)n(-c2ccc(O)c(Cl)c2)n1`, the microsomal CLint was found to be 202 µL/min/mg in series [1] and 130 µL/min/mg in series [2].
On the same counts, the results for `CC(C)(C)c1cc(NC(=O)NCc2ccccc2Sc2ccc3nnc(-c4ccccc4OCCO)n3c2)n(-c2ccc(Cl)c(O)c2)n1` are 232 µL/min/mg and 70 µL/min/mg.
On the same counts, the results for `CSCC(C)(C)c1cc(NC(=O)NCc2ccccc2Sc2ccc3nnc(-c4ccccc4OCCO)n3c2)n(-c2ccc(O)c(Cl)c2)n1` are above 440 µL/min/mg and 310 µL/min/mg.
Consider `CC(C)(C)c1cc(NC(=O)NCc2ccccc2Sc2ccc3nnc(-c4ccccc4OCCO)n3c2)n(-c2ccc(O)c(F)c2)n1`, for which the microsomal CLint in series [1] is above 440 µL/min/mg.
Take `CC(C)(C)c1cc(NC(=O)NCc2ccccc2Sc2ccc3nnc(-c4ccccc4SCCO)n3c2)n(-c2cccc(O)c2)n1`: the microsomal CLint in [1] was above 440 µL/min/mg; in series [2], 4 µL/min/mg.
Consider `CSCC(C)(C)c1cc(NC(=O)NCc2ccccc2Sc2ccc3nnc(-c4ccccc4SCCO)n3c2)n(-c2ccc(O)c(Cl)c2)n1`, for which the microsomal CLint in [2] amounted to 264 µL/min/mg.
Turning to `C[C@@H]1C[C@H]2[C@@H]3C[C@H](F)C4=CC(=O)C=C[C@]4(C)[C@@]3(F)[C@@H](O)C[C@]2(C)[C@@]1(O)C(=O)SCF` [FLUTICASONE], the solubility in [9] was 0.5 µg/mL (≈ 1.12 µM).
As to `CC(C)(C)c1cc(NC(=O)NCc2ccccc2Sc2ccc3nnc(-c4ccccc4SCCO)n3c2)n(-c2ccc(O)c(Cl)c2)n1` [PF-03715455], the values for the CL free in series [3] and in series [13] were 33000 mL/min/kg and 15000 mL/min/kg, respectively. For the same compound, the figures for the Vd in [4] and in [19] were 0.19 L/kg and 0.06 L/kg, respectively. For the same compound, the Drug metabolism result in series [10], in [18] and in [20] was “Active” each time. In addition, the figures for the half-life in series [11] and in series [8] were 0.5 h and 1 h, respectively. The clearance in series [12] stood at 13.1 mL/min/kg; in [7], 33.8 mL/min/kg. Besides, the bioavailability in series [14] was below 5%. The solubility in series [15] was below 100 µg/mL. In series [16], this compound came in with a logD above 4.1. Further, the microsomal CLint in series [1] was above 347 µL/min/mg; in series [2], 205 µL/min/mg. The same compound gave a pKa in [17] of 7.45.

Usually bioavailability stands for the share of a dose that reaches the circulation, judged against a reference dose that is usually intravenous. High values mean good availability, low ones poor availability. One may read the clearance as the rate of elimination divided by the concentration. One may read the half-life as the time needed for the level to fall by half in the phase considered. Low readings indicate rapid decline, high ones slow decline. Usually solubility stands for how much of the substance goes into solution per volume. For orientation: logD means the decadic logarithm of the distribution of all forms, ionised or not, between an organic phase and buffer at a given pH. Higher therefore signals a more lipophilic compound. Broadly, the pKa is the pH at which an ionisable group is half protonated. High values mean a group that holds its proton tightly, low ones a group that gives up its proton readily.
